Assay results published in PMC9282716 (Cell reports, 2022).
Like-named read-outs stand apart in the source and are kept apart here.

What was measured:
[1] = tested on: Hs68 cells; experiment: TR-FRET cAMP assay in normal fibroblast cell line Hs68; type: cell-based, human; settings: 10 μM agonist, Hs68 fibroblasts
[2] = molecular target: T1, EP2 receptor (Homo sapiens, UniProt P43116); experiment: cell-based; type: cell-based
[3] = tested on: EP2-deleted SK-N-AS cells; experiment: TR-FRET cAMP assay in EP2 knockout SK-N-AS cell lines; type: cell-based, human; settings: read-out: PGE2 EC50 for cAMP
Procedure, shortened: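 EP2-knockout SK-N-AS lines were made with lentiCRISPRv2 sgRNAs, selected with puromycin (2 µg/mL) and verified by sequencing. […] After lysis with cAMP-d2 and anti-cAMP cryptate and 1 h at RT, TR-FRET was read (ex 340 nm; em 665/590 nm), n = 4. EC50 came from concentration–response curves.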

[4] = molecular target: T1, EP2 receptor; experiment: Cell-based TR-FRET cAMP assay in BE

T1 sequence (P43116 whole entry): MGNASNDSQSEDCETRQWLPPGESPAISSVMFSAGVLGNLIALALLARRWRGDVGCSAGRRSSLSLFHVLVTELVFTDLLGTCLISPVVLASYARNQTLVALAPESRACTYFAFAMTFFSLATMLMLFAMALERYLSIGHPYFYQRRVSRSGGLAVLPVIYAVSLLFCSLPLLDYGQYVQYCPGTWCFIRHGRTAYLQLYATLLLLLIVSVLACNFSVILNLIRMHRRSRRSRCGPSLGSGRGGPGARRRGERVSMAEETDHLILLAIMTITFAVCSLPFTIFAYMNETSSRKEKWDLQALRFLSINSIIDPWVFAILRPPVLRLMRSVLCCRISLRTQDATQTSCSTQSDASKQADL

O=C1CC[C@H](/C=C/[C@@H](O)Cc2ccccc2)N1CCCCCCc1nn[nH]n1 [CAY10598]
cAMP production [1]: more cAMP production than EP2 agonist butaprost and PGE2

CCOc1c2c(c(OCC)c3ccccc13)C(=O)N(c1ccc(CC(=O)NS(=O)(=O)c3ccccc3)cc1)C2 [GW627368X]
IC50, inhibition of PGE2-induced cAMP production [2]: no effect

CCCCC[C@H](O)/C=C/[C@H]1[C@H](O)CC(=O)[C@@H]1C/C=C\CCCC(=O)O [PGE2, Prostaglandin E2]
EC50 ([3]; Homo sapiens, SK-N-AS): > 10000 nM
EC50 ([3]; EP2 KO2 SK-N-AS cell line): > 10000 nM

CCCC1([C@H](O)C/C=C/[C@H]2[C@H](O)CC(=O)[C@@H]2CCCCCCC(=O)OC)CCC1 [butaprost]
EC50 ([2]; agonist EC50 for cAMP induction, SK-N-AS cells, n = 4): 170 nM
EC50 [4]: 470 nM
